Experiments:
Dihydrofolate reductase = molecular target: T1, Dihydrofolate reductase (Homo sapiens, UniProt P00374); assay: Inhibition of recombinant human DHFR expressed in Escherichia coli BL21 (DE3) cells using dihydrofolate as substrate in presence of NADPH by spectrophotometric analysis; format: toxicity
T1 sequence (P00374 whole entry): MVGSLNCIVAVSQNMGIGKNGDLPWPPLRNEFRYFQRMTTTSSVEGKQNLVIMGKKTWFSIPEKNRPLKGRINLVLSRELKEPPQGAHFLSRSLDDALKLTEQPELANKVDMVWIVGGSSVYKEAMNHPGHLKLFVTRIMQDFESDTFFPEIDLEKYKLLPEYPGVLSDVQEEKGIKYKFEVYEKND

[1] = molecular target: Bifunctional dihydrofolate reductase-thymidylate synthase (Trypanosoma brucei brucei, UniProt Q27783); assay: Inhibition of recombinant Trypanosoma brucei DHFR-TS expressed in Escherichia coli BL21 (DE3) cells using dihydrofolate as substrate in presence of NADPH by spectrophotometric analysis
Chain of Bifunctional dihydrofolate reductase-thymidylate synthase (Trypanosoma brucei brucei, UniProt Q27783) (Q27783 whole entry): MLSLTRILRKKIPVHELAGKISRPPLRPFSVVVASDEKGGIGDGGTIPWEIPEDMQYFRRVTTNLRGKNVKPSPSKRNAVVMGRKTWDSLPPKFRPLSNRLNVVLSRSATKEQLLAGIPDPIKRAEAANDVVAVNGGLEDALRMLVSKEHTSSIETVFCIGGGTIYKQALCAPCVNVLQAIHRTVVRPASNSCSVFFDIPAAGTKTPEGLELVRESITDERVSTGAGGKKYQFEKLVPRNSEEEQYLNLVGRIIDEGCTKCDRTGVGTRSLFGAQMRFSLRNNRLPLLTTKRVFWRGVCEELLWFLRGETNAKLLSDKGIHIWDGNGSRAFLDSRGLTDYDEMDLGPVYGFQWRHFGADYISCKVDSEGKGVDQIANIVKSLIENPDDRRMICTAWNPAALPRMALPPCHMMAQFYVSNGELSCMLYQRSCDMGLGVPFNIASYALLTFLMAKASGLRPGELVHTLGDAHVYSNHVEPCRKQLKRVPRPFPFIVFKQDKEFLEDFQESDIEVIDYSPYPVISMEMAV

[2] = molecular target: T2, Pteridine reductase, putative (Trypanosoma brucei, UniProt Q581W1); assay: Inhibition of recombinant Trypanosoma brucei PTR1 expressed in Escherichia coli BL21 (DE3) cells using H2B as substrate in presence of cytochrome c and NADPH by envision multilabel reader
T2 sequence (Q581W1 whole entry): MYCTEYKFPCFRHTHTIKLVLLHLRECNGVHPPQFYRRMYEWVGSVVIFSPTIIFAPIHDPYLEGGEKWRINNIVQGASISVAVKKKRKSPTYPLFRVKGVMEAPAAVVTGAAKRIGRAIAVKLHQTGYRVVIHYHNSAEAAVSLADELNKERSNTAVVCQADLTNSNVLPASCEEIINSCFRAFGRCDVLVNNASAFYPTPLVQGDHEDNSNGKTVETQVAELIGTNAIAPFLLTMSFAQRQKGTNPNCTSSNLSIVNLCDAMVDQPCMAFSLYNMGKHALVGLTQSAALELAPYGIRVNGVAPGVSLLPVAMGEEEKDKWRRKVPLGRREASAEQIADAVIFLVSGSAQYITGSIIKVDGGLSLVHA

[3] = tested on: human DHFR versus Leishmania major PTR1; assay: Selectivity index, ratio of IC50 for human DHFR to IC50 for Leishmania major PTR1; format: toxicity; conditions: read-out: Ratio IC50
[4] = tested on: human DHFR versus Leishmania major DHFR; assay: Selectivity index, ratio of IC50 for human DHFR to IC50 for Leishmania major DHFR; format: toxicity; conditions: read-out: Ratio IC50
[5] = tested on: human DHFR versus Trypanosoma brucei PTR1; assay: Selectivity index, ratio of IC50 for human DHFR to IC50 for Trypanosoma brucei PTR1; format: toxicity; conditions: read-out: Ratio IC50
[6] = molecular target: Bifunctional dihydrofolate reductase-thymidylate synthase (Leishmania major, UniProt P07382); assay: Inhibition of recombinant Leishmania major DHFR-TS expressed in Escherichia coli BL21 (DE3) cells using dihydrofolate as substrate in presence of NADPH by spectrophotometric analysis
Chain of Bifunctional dihydrofolate reductase-thymidylate synthase (Leishmania major, UniProt P07382) (P07382 whole entry): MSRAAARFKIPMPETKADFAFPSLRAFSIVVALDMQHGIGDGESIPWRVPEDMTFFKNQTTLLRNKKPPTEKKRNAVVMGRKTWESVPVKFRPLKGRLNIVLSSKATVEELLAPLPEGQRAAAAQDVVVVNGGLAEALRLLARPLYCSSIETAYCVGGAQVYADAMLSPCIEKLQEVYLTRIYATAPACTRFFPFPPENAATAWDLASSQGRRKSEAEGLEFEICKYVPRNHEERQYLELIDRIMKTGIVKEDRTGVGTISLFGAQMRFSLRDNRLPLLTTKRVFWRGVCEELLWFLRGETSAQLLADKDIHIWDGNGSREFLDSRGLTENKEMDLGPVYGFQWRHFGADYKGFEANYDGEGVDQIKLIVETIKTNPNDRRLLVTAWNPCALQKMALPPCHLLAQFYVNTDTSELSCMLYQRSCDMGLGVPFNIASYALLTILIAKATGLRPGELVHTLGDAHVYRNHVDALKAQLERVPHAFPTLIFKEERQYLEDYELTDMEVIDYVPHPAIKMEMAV

[7] = tested on: human DHFR versus Trypanosoma brucei DHFR; assay: Selectivity index, ratio of IC50 for human DHFR to IC50 for Trypanosoma brucei DHFR; format: toxicity; conditions: read-out: Ratio IC50
Pteridine reductase 1 = molecular target: T3, Pteridine reductase 1 (Leishmania major, UniProt Q01782); assay: Inhibition of recombinant Leishmania major PTR1 expressed in Escherichia coli BL21 (DE3) cells using H2B as substrate in presence of cytochrome c and NADPH by envision multilabel reader
T3 sequence (Q01782 whole entry): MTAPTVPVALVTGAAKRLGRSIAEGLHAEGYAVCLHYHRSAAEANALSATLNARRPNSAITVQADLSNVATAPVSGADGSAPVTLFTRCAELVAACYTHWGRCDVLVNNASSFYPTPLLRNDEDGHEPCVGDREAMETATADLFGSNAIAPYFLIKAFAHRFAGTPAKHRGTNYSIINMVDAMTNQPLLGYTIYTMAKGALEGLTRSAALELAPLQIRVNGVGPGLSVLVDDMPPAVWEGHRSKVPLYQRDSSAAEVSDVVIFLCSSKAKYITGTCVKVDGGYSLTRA

A549 = assay: Cytotoxicity against human A549 cells at 10 uM measured after 48 hrs by Celltiter-Glo assay relative to control; format: toxicity, cell-based; conditions: a549, 48 h
Procedure, shortened: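 Tested at 10 μM. A549 cells grown in DMEM with 10% FCS, streptomycin 100 μg/mL and penicillin G 100 U/mL. Viability read as cellular ATP by CellTiter-Glo luminescence.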

786-0 = assay: Mitochondrial toxicity in human 786-0 cells at 10 uM incubated with compound for 6 hrs followed by incubation with MitoTracker Red chloromethyl-X-rosamine dye for 45 mins by imaging analysis relative to control; format: cell-based; conditions: 786-0, 6 h
Procedure, shortened: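 Tested at 10 μM. 786-O cells kept in RPMI-1640 with 2 mM glutamine, 10% FCS, streptomycin 100 μg/mL and penicillin G 100 U/mL. Mitochondrial toxicity read as MitoTracker Red (chloromethyl-X-rosamine) uptake by high-content imaging.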

[8] = tested on: Trypanosoma brucei brucei; assay: Antitrypanosomal activity against bloodstream form of Trypanosoma brucei brucei Lister 427 assessed as parasite growth inhibition incubated for 72 hrs by resazurin dye based analysis; format: functional, organism-based; conditions: Lister 427, 72 h
[9] = tested on: Trypanosoma brucei brucei; assay: Antitrypanosomal activity against bloodstream form of Trypanosoma brucei brucei Lister 427 assessed as parasite growth inhibition at 10 uM incubated for 72 hrs by resazurin dye based analysis relative to control; format: functional
[10] = (§1) Cytotoxicity against human THP-1 derived macrophages by colorimetric MTT assay; format: toxicity, cell-based, Macrophage; conditions: THP-1 derived macrophages
Procedure, shortened: (§2)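 CC50 from at least three independent MTT colorimetric cytotoxicity runs on THP-1-derived macrophages. Selectivity index is CC50 (or lower CC50 interval estimate) divided by antiparasitic EC50.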

Macrophage = assay: as §1; format: toxicity, cell-based; conditions: macrophage; procedure, shortened: as §2
CYP3A4 = CYP3A4 (Homo sapiens, UniProt P08684); assay: Inhibition of CYP3A4 (unknown origin) expressed in baculovirus-infected insect cells at 10 uM using CYP/Luciferin as substrate incubated for 30 mins in presence of NADPH by luminescence based analysis relative to control; format: ADME; conditions: probe CYP/Luciferin
Chain of CYP3A4 (P08684 whole entry, canonical isoform): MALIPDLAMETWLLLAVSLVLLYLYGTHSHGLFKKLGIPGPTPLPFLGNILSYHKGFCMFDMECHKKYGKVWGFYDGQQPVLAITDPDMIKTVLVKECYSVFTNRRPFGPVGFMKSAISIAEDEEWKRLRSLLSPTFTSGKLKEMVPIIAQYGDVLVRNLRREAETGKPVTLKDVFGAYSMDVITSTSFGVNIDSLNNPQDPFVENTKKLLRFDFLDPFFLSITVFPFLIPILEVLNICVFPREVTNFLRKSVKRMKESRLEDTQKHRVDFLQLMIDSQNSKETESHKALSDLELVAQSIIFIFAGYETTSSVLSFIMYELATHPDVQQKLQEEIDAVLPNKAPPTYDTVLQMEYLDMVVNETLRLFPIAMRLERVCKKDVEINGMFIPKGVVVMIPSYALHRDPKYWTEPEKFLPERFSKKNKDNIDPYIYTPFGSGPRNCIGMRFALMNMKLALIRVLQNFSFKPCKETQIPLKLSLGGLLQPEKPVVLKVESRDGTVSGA
Procedure, shortened: (§3)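 Tested at 10 μM using microsomal preparations of each CYP isoform from baculovirus-infected insect cells on a luminescent P450-Glo platform. The enzyme acts on its substrate to give light, and a fall in luminescence indicates inhibition.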

CYP1A2 = molecular target: T4, CYP1A2 (Homo sapiens, UniProt P05177); assay: Inhibition of CYP1A2 (unknown origin) expressed in baculovirus-infected insect cells at 10 uM using CYP/Luciferin as substrate incubated for 30 mins in presence of NADPH by luminescence based analysis relative to control; format: ADME; conditions: probe CYP/Luciferin; procedure, shortened: as §3
T4 sequence (P05177 whole entry): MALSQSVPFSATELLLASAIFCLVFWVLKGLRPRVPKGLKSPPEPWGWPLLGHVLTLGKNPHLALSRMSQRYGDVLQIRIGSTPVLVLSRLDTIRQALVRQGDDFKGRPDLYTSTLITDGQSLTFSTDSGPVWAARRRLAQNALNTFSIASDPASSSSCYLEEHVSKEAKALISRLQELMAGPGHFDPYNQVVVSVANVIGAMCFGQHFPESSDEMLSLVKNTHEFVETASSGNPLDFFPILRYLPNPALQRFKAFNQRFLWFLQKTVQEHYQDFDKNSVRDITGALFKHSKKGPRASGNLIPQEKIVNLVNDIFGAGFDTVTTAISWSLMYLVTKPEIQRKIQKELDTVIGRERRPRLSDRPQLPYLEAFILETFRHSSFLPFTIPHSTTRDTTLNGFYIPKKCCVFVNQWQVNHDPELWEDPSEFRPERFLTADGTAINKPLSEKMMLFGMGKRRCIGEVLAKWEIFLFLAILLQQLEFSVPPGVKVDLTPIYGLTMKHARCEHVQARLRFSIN

[11] = molecular target: Voltage-gated inwardly rectifying potassium channel KCNH2 (Homo sapiens, UniProt Q12809); assay: Inhibition of hERG potassium channel at 10 uM by fluorescence polarization assay relative to control; format: toxicity
Chain of Voltage-gated inwardly rectifying potassium channel KCNH2 (Q12809 whole entry): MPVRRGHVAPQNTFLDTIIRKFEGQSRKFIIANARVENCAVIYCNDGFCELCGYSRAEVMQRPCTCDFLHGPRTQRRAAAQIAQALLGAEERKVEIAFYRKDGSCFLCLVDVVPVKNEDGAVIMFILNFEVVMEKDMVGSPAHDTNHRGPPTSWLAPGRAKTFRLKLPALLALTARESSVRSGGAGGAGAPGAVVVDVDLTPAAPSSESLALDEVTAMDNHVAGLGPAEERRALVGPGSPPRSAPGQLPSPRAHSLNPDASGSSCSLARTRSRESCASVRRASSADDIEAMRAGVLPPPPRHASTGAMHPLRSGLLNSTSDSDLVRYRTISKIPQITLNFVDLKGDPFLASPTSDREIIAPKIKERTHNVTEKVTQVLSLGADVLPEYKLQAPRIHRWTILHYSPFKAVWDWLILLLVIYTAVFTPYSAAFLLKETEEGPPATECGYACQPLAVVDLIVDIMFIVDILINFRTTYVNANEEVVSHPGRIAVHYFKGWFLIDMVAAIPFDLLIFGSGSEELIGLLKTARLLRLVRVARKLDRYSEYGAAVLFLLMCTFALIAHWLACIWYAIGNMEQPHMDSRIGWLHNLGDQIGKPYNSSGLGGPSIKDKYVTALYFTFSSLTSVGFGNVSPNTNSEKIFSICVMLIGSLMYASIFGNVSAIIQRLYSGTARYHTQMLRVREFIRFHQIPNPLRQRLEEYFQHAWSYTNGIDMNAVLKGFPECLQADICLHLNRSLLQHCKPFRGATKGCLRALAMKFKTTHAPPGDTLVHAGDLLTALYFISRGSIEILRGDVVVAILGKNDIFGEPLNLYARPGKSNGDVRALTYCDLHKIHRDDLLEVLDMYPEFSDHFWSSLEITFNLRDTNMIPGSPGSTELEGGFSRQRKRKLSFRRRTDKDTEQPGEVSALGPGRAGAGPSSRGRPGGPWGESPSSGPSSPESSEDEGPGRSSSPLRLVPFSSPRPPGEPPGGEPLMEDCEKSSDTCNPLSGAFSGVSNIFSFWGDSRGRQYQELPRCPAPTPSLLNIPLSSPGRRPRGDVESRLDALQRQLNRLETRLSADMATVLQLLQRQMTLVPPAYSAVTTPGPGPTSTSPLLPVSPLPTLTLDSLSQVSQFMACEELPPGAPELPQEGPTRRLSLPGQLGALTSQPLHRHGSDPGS
Procedure, shortened: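 Tested at 10 μM. Fluorescence polarization readout using a hERG-containing membrane fraction and a red fluorescent high-affinity hERG tracer. Displacement of the tracer by the compound is measured.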

| SMILES | IC50 (Dihydrofolate reductase) [nM] | IC50 [1] [nM] | IC50 [2] [nM] | selectivity ratio [3] | selectivity ratio [4] | selectivity ratio [5] | IC50 [6] [nM] | selectivity ratio [7] | IC50 (Pteridine reductase 1) [nM] | Activity (A549) [%] | Activity (786-0) [%] | EC50 [8] [nM] | inhibition at 10 µM [9] [%] | CC50 [10] [nM] | CC50 (Macrophage) [nM] | inhibition at 0.5 h, 10 µM (CYP3A4) [%] | inhibition at 0.5 h, 10 µM (CYP1A2) [%] | inhibition (INH) [11] [%] |
| --- | --- | --- | --- | --- | --- | --- | --- | --- | --- | --- | --- | --- | --- | --- | --- | --- | --- | --- |
| Nc1nc(N)c2nc(CNc3cccc4ccccc34)cnc2n1 | 4400 | 450 | 10 | 440 | 3 | 440 | 1510 | 10 | 10 | 0 | 0 |  |  |  |  |  |  |  |
| COc1ccc(Oc2ccc(CN(Cc3ccccc3)Cc3cnc4nc(N)nc(N)c4n3)cc2)cc1 |  |  | 240 |  |  |  |  |  | 150 |  | 0 | 4530 | 100 | 12500 |  |  |  |  |
| CCCOC(=O)C1CCN(C(=O)c2ccc(N(C)Cc3cnc4nc(N)nc(N)c4n3)cc2)CC1 | 9000 | 3000 | 30 | 22 | 59 | 300 | 150 | 3 | 410 | 0 | 0 |  |  |  |  |  |  |  |
| N=C(N)c1ccc(OCCCCCOc2ccc(C(=N)N)cc2)cc1 [PENTAMIDINE] |  |  |  |  |  |  |  |  |  |  |  |  |  |  | 10000 |  |  |  |
| NC(=O)C1CCCN1C(=O)Cc1ccc(N(CCCO)Cc2cnc3nc(N)nc(N)c3n2)cc1 (stereo not given) |  | 590 | 4 |  |  |  | 890 |  | 170 |  |  |  | 23 |  |  | 0 |  |  |
| Nc1nc(N)c2nc(CNc3ccc(C(=O)c4ccccc4)cc3)cnc2n1 | 6020 | 990 | 1 | 201 | 2 | 6020 | 3260 | 6 | 30 |  | 10 |  |  |  |  | 17 |  |  |
| COc1ccc(Oc2ccc(CN(C)Cc3cnc4nc(N)nc(N)c4n3)cc2)cc1 |  |  | 150 |  |  |  |  |  | 450 | 15 | 1 | 1300 | 100 | 12500 |  |  | 9 |  |
| NC(=O)C1CCN(C(=O)Cc2ccc(N(CCCO)Cc3cnc4nc(N)nc(N)c4n3)cc2)CC1 |  | 18000 | 10 |  |  |  | 1140 |  | 170 |  | 0 |  | 30 |  |  |  |  |  |
| CCN(Cc1cnc2nc(N)nc(N)c2n1)c1ccc(C(=O)c2ccccc2)cc1 |  | 340 | < 0.1 |  |  |  | 230 |  | 50 | 0 | 0 | 660 | 78 | 25000 |  |  |  |  |
| COc1ccc(Oc2ccc(CNCc3cnc4nc(N)nc(N)c4n3)cc2)cc1 |  |  | 520 | 385 | 1 | 192 |  | 1 | 260 |  | 0 |  |  |  |  | 33 |  |  |
| Nc1nc(N)c2nc(CNc3ccc(C(=O)NCCc4ccccc4)cc3)cnc2n1 | 40300 | 980 | < 0.1 | 1340 | 56 | > 403000 | 720 | 41 | 30 | 100 | 13 |  |  |  |  |  |  |  |
| COC(=O)C1CCN(C(=O)c2ccc(N(Cc3ccccc3)Cc3cnc4nc(N)nc(N)c4n3)cc2)CC1 | 73000 | 1200 | < 0.1 | 3650 | 80 | > 730000 | 910 | 61 | 20 | 100 | 0 |  |  |  |  |  |  | 45 |

Reference: ChEMBL document CHEMBL5143713, “Multitarget, Selective Compound Design Yields Potent Inhibitors of a Kinetoplastid Pteridine Reductase 1” (J Med Chem, 2022)
